The values below come from ChEMBL document CHEMBL1938233, “2-Oxo-N-aryl-1,2,3,4-tetrahydroquinoline-6-sulfonamides as activators of the tumor cell specific M2 isoform of pyruvate kinase” (Bioorg Med Chem Lett, 2011).

The structures appear in SMILES notation. The source made the active and inactive calls. The rule behind the calls is not given here.

The test system of data set [1] is Caco-2. Kind of data set: Efflux ratio of permeability from basolateral to apical side over apical to basolateral side in human Caco2 cells at pH 7.4 after 2 hrs by LC/MS/MS analysis. Conditions: caco-2, pH 7.4, 2 h.
The test system of data set [2] is Liver. The data set can be described thus: Half life in mouse liver microsomes at 2 uM after 2 mins by LC/MS/MS analysis. The format is ADME, Microsome.
The nature of data set [3]: Apparent permeability from apical to basolateral side of human Caco2 cells at pH 7.4 after 2 hrs by LC/MS/MS analysis. In kind it is ADME, cell-based. Conditions: Caco-2, pH 7.4.
Data set [4] relates to Liver microsomes. Kind of data set: Half life in human liver microsomes at 2 uM after 2 mins by LC/MS/MS analysis. The format is ADME, Microsome.
In data set [5] the target is T1, Pyruvate kinase PKM (Homo sapiens, UniProt P14618). Kind of data set: Activation of human PKM2 assessed as effect on Km of ADP at 10 uM by after 6 mins by fluorescent pyruvate kinase-lactate dehydrogenase coupled assay. The gist of the method:
(§1)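 PK–LDH coupled kinetic assay run at about 22 °C with 10 nM PKM2, 200 mM KCl and 15 mM MgCl2. Either ADP or PEP was held at 4.0 mM while the other substrate was varied. Initial velocity (pmol/min) was measured with and without compound at 10 μM.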
Target sequence in this assay (P14618 2-531 limits assumed): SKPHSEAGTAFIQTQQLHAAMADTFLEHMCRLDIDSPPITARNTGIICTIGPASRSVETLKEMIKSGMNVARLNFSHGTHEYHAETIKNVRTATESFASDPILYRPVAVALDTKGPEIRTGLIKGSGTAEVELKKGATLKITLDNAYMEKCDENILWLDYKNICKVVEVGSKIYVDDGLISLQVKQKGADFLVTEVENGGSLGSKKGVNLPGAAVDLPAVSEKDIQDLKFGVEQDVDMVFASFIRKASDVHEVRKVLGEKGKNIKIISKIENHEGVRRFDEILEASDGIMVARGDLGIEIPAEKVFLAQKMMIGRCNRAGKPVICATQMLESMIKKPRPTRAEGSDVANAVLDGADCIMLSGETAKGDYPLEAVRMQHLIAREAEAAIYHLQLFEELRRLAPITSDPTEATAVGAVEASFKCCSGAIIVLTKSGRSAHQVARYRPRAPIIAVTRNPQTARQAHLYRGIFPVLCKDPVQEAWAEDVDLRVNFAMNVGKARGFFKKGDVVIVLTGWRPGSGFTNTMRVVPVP

For data set [6], the target named is T1, Pyruvate kinase PKM. Kind of data set: Activation of human PKM2 assessed as ATP product formation after 1 hr by luminescent pyruvate kinase-luciferase coupled assay. The gist of the method:
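Luminescent pyruvate kinase–luciferase coupled assay. AC50 is the mean of three separate experiments. Maximum response is % activation at 57 μM compound, normalized as described in the supporting information.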
Target sequence in this assay (P14618 whole entry): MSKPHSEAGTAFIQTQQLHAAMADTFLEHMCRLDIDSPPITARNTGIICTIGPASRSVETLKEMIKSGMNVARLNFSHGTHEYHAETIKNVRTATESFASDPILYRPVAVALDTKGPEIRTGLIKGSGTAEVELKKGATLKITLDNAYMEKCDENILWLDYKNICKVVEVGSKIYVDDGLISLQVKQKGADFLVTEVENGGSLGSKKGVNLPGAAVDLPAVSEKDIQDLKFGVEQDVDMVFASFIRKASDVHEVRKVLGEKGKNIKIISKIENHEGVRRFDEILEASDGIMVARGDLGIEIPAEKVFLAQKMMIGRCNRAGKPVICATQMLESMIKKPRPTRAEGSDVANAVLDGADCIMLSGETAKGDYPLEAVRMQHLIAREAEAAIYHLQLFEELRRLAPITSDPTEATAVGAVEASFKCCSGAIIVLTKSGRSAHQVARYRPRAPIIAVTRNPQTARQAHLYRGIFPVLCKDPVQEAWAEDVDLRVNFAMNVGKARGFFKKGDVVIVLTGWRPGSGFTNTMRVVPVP

The target in data set [7] is Pyruvate kinase PKLR (Homo sapiens) (UniProt P30613). The data set can be described thus: Activation of PKLR assessed as ATP product formation at 57.5 uM after 1 hr by luminescent pyruvate kinase-luciferase coupled assay.
Pyruvate kinase PKLR (Homo sapiens), sequence (P30613 whole entry, looked up): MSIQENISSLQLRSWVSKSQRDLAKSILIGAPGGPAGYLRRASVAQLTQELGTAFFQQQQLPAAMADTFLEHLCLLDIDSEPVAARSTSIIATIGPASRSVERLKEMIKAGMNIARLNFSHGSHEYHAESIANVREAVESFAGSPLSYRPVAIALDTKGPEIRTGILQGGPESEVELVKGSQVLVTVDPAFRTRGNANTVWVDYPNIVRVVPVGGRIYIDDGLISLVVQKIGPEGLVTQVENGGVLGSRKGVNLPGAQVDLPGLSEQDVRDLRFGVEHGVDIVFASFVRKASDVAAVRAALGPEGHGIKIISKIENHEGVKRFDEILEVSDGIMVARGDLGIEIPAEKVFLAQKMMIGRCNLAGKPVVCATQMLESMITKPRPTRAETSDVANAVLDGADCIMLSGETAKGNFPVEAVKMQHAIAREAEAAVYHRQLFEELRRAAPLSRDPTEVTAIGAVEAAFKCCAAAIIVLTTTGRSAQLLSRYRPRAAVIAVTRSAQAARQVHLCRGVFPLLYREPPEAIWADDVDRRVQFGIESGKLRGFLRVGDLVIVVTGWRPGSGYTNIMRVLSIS
Data set [8] deals with T1, Pyruvate kinase PKM. The data set can be described thus: Activation of human PKM2 assessed as reduction in Km for PEP at 10 uM by after 6 mins by fluorescent pyruvate kinase-lactate dehydrogenase coupled assay. The gist of the method:
as §1
Target sequence in this assay (P14618 2-531 limits assumed): as the sequence (P14618 2-531 limits assumed) above

Data set [9] can be described thus: Apparent permeability from basolateral to apical side of human Caco2 cells at pH 7.4 after 2 hrs by LC/MS/MS analysis. The format is ADME, cell-based. Conditions: Caco-2, pH 7.4.
The target of data set [10] is T1, Pyruvate kinase PKM. Kind of data set: Activation of human PKM2 assessed as ATP product formation at 57 µM after 1 hr by luminescent pyruvate kinase-luciferase coupled assay.
Target sequence in this assay (P14618 2-531 limits assumed): as above
Data set [11] is described as follows: Aqueous kinetic solubility of the compound in PBS buffer. The format is physicochemical.

Take `O=C1CCc2cc(S(=O)(=O)Nc3ccc(F)c(Cl)c3)c(F)cc2N1`: in data set [1], the Ratio is on record as 0.84. Further, the t1/2 in data set [2] is 117.5 min; in data set [4], 277.2 min. For the same compound, in [3], the Papp A→B at 2 h was 9.38 ×10⁻⁶ cm/s. The result in [5] was inactive. Also, the EC50 in data set [6] amounted to 90 nM. Also, the Activity in [7] is less than 25%. For the same compound, in data set [8], the result was Active. Further, the Papp B→A at 2 h in [9] is 7.91 ×10⁻⁶ cm/s. For the same compound, in [10], the Emax amounted to 88%.

Consider `Cc1ccc(NS(=O)(=O)c2cc3c(cc2NC(C)CO)NC(=O)CC3)cc1C` (racemic), for which the EC50 in [6] is 230 nM. Besides, in [11], the Kinetic_solubility is greater than 120 µM. For the same compound, the Emax in data set [10] came to 124%.

Turning to `Cc1ccc(NS(=O)(=O)c2cc3c(cc2N[C@@H](C)CO)NC(=O)CC3)cc1Cl`, the Ratio in data set [1] was found to be 10.51. In addition, the t1/2 in [2] was found to be 22.9 min; in data set [4], 30.4 min. The Papp A→B at 2 h in data set [3] was determined as 1.13 ×10⁻⁶ cm/s. Besides, in data set [6], the half-maximal effective concentration (EC50) turned out to be 60 nM. Further, the Activity in data set [7] is less than 25%. For the same compound, in data set [9], the Papp B→A at 2 h stood at 11.9 ×10⁻⁶ cm/s. For the same compound, the Emax in data set [10] worked out at 96%.

For `Cc1ccc(NS(=O)(=O)c2ccc3c(c2)CCC(=O)N3)cc1C`, the Ratio in [1] was 0.82. In addition, the t1/2 in data set [2] turned out to be 17.3 min; in data set [4] it was 6 min. Also, the Papp A→B at 2 h in [3] amounted to 14.9 ×10⁻⁶ cm/s. The EC50 in data set [6] worked out at 790 nM. Also, in data set [7], the Activity was less than 25%. In addition, in data set [9], the Papp B→A at 2 h was 12.2 ×10⁻⁶ cm/s.
